Data from ChEMBL document CHEMBL4184131, “Cyclotheonellazoles A-C, Potent Protease Inhibitors from the Marine Sponge Theonella aff. swinhoei” (J Nat Prod, 2017).
≈ marks a conversion by molar mass, not a printed value. Starred links: 1 amine or outer side, 2 acyl side, 3 side chain; linkers in the order of their positions; H or OH if unused. Positions of bridges follow the written chain, without caps; N, C: chain ends. Non-standard residues stand in square brackets, D forms with d. Residues, ends and D or L forms follow the SMILES beside them. *: point of attachment. X2 = O=C(/C=C/c1csc([C@H](Cc2ccc(O)cc2)N[*:1])n1)[*:2]; X1 = CC[C@H](C)[C@H](N[*:1])C(=O)C(=O)[*:2]; Benzoyl(4-OH) = O=C(c1ccc(O)cc1)*; Cya = N[C@@H](CS(=O)(=O)O)C(=O)O; Nva = CCC[C@H](N)C(=O)O; Abu = CC[C@H](N)C(=O)O; Dap = NC[C@H](N)C(=O)O

Experiments:
Plasmodium falciparum [1] = experiment: Antiplasmodial activity against Plasmodium falciparum assessed as inhibition of parasite growth incubated for 48 hrs by colorimetry based p-LDH assay; assay type: functional, organism-based
[2] = Inhibition of chymotrypsin (unknown origin) incubated for 30 mins using Suc-Gly-Gly-phenylalanine-p-nitroanilide substrate by spectrophotometry; set-up: species or system Homo sapiens
Outline: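 In Tris buffer (0.6 g Tris HCl/100 mL, pH 7.5), enzyme and Suc-Gly-Gly-Phe-p-nitroanilide substrate each dissolved in buffer at 1 mg/mL. Enzyme and sample preincubated 5 min at 37 °C, then substrate added. Absorbance at 405 nm read kinetically over 30 min. Samples from 1 mg/mL DMSO stock serially diluted; IC50 fitted by four-parameter logistic model.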

[3] = Inhibition of elastase (unknown origin) incubated for 20 mins using N-Suc-Ala-Ala-Ala-p-nitroanilide substrate by spectrophotometry; set-up: species or system Homo sapiens
Outline: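 Tris buffer (2.422 g Tris HCl/100 mL, pH 8.0). Enzyme stock 75 mg/mL and N-Suc-Ala-Ala-Ala-p-nitroanilide stock 0.9 mg/mL, both in buffer. Enzyme with sample preincubated 20 min at 30 °C before substrate addition. Absorbance at 405 nm followed kinetically over 20 min. Serial dilutions from 1 mg/mL DMSO stock; IC50 from four-parameter logistic fit.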

Plasmodium falciparum [4] = experiment: Antiplasmodial activity against Plasmodium falciparum; assay type: functional, organism-based

| SMILES | IC50 (Plasmodium falciparum [1]) [µg/mL] | IC50 [2] [nM] | IC50 [3] [nM] | IC50 (Plasmodium falciparum [4]) [µg/mL] |
| --- | --- | --- | --- | --- |
| CCC[C@@H]1NC(=O)[C@@H](NC(=O)[C@H](C)NC(=O)CNC(=O)c2ccc(O)cc2)CNC(=O)[C@H](CS(=O)(=O)[O-])NC(=O)/C=C/c2csc(n2)[C@H](Cc2ccc(O)cc2)NC(=O)C(=O)[C@H]([C@@H](C)CC)NC1=O.[Na+] ({Benzoyl(4-OH)}-GA[Dap][Nva][X1][X2][Cya]; lactam 3-C) | > 20 | 0.62 | 0.034 |  |
| CO[C@H]1C[C@H](CC[C@H](C)[C@H](O)[C@H](C)[C@H]2OC(=O)/C=C/C(C)=C/C[C@H](O)C[C@@H]3C=CC[C@@H](C[C@H](OC)[C@@H](C)[C@@H](O)C[C@@H](O)[C@H](C)[C@@H]([C@@H](C)[C@@H](O)[C@@H](C)CC[C@H]4C[C@H](OC)C[C@H](C)O4)OC(=O)/C=C/C(C)=C/C[C@H](O)C[C@@H]4C=CC[C@@H](C[C@H](OC)[C@@H](C)[C@@H](O)C[C@@H](O)[C@@H]2C)O4)O3)O[C@@H](C)C1 [Swinholide A] |  |  |  | 4.75 (≈ 3.42 µM) |
| CC[C@H](C)[C@@H]1NC(=O)[C@H](CC(C)C)NC(=O)[C@@H](NC(=O)[C@H](C)NC(=O)CNC(=O)c2ccc(O)cc2)CNC(=O)[C@H](CS(=O)(=O)[O-])NC(=O)/C=C/c2csc(n2)[C@H](Cc2ccc(O)cc2)NC(=O)C1=O.[Na+] ({Benzoyl(4-OH)}-GA[Dap]L[X1][X2][Cya]; lactam 3-C) | > 20 | 2.8 | 0.1 |  |
| CC[C@@H]1NC(=O)[C@@H](NC(=O)[C@H](C)NC(=O)CNC(=O)c2ccc(O)cc2)CNC(=O)[C@H](CS(=O)(=O)[O-])NC(=O)/C=C/c2csc(n2)[C@H](Cc2ccc(O)cc2)NC(=O)C(=O)[C@H]([C@@H](C)CC)NC1=O.[Na+] ({Benzoyl(4-OH)}-GA[Dap][Abu][X1][X2][Cya]; lactam 3-C) | > 20 | 2.3 | 0.099 |  |
